Values belong to the molecule of their own block, whether it stands above or below them.
How the values were obtained:
[1] = Inhibition of HCV genotype 1b NK5.1 NS5A in infected human Huh 7.5.1 cells assessed as reduction in viral RNA replication incubated for 3 days by luciferase reporter gene assay; parameters: species or system Hepatitis C virus subtype 1b; details: Hepatitis C virus, NK5.1, Huh-7.5.1, 72 h
In short: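 Genotype 1b replicon cells (Huh 7.5.1 carrying NK5.1-Gluc) were cultured 16 h, then given serially diluted compounds for 3 days. Culture media were collected and luciferase activity measured and normalised to mock-treated cells to derive EC50. Cells were maintained in DMEM with 10% heat-inactivated FBS and antibiotics at 37°C, 6.0% CO₂.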

[2] = system: Huh7.5.1; assay: Cytotoxicity against human Huh7.5.1 cells at 20 uM; assay type: cell-based
[3] = Inhibition of HCV genotype 2a JFH5a replicon NS5A in infected human Huh 7.5.1 cells assessed as reduction in viral RNA replication incubated for 3 days by luciferase reporter gene assay; parameters: species or system Hepatitis C virus subtype 2a; details: Hepatitis C virus, Huh-7.5.1, 72 h
In short: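 Huh 7.5.1 cells were infected with JFH5a-Rluc-ad34 (a JFH1 genotype 2a derivative with adaptive E2/p7 mutations, Renilla luciferase reporter) cell-culture virus for 3 h. They were then cultured in serially diluted compounds for 3 days. Cells were harvested and Renilla luciferase activity measured, normalised to mock-treated cells, to give EC50.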

[4] = Metabolic stability in human plasma assessed as compound remaining at 100 uM after 4 hrs incubation by LC-MS/MS analysis; assay type: ADME, cell-free; details: read-out: Stability
In short: (§1)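 Test compound (100 µM stock) was added to plasma pre-warmed 5 min at 37°C, mixed by vortex and incubated at 37°C. Samples were taken at 0, 15, 30, 60 and […] and quenched with 2 volumes acetonitrile. After centrifugation at 10,000 rpm for 10 min, the supernatant was analysed by LC-MS/MS. Results are given as % remaining after 4 h; mean ± SD. Enalapril and procaine served as controls.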

[5] = system: Hepatitis C virus subtype 1b; assay: Inhibition of HCV genotype 1b NK5.1 NS5A in infected human Huh 7.5.1 cells assessed as reduction in viral RNA replication by measuring combination index in presence of NS5B inhibitor sofosbuvir at ED50 incubated for 3 days by luciferase reporter gene assay
In short: (§2)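 Huh 7.5.1 cells carrying the bicistronic genotype 1b replicon NK5.1-Gluc (secreted Gaussia luciferase) plated at 5 x 10⁴ cells/well. After 16 h they were exposed to inhibitor alone or mixed with sofosbuvir at a constant ratio, serially diluted, for 3 days. Luciferase was read and normalised to mock-treated cells. Combination index at ED50/75/90/95 was obtained by the Chou method.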

[6] = target: hERG (KCNH2) (Homo sapiens, UniProt Q12809); assay: Inhibition of human ERG at 10 uM by fluorescence polarization assay
hERG (KCNH2), sequence (Q12809 whole entry): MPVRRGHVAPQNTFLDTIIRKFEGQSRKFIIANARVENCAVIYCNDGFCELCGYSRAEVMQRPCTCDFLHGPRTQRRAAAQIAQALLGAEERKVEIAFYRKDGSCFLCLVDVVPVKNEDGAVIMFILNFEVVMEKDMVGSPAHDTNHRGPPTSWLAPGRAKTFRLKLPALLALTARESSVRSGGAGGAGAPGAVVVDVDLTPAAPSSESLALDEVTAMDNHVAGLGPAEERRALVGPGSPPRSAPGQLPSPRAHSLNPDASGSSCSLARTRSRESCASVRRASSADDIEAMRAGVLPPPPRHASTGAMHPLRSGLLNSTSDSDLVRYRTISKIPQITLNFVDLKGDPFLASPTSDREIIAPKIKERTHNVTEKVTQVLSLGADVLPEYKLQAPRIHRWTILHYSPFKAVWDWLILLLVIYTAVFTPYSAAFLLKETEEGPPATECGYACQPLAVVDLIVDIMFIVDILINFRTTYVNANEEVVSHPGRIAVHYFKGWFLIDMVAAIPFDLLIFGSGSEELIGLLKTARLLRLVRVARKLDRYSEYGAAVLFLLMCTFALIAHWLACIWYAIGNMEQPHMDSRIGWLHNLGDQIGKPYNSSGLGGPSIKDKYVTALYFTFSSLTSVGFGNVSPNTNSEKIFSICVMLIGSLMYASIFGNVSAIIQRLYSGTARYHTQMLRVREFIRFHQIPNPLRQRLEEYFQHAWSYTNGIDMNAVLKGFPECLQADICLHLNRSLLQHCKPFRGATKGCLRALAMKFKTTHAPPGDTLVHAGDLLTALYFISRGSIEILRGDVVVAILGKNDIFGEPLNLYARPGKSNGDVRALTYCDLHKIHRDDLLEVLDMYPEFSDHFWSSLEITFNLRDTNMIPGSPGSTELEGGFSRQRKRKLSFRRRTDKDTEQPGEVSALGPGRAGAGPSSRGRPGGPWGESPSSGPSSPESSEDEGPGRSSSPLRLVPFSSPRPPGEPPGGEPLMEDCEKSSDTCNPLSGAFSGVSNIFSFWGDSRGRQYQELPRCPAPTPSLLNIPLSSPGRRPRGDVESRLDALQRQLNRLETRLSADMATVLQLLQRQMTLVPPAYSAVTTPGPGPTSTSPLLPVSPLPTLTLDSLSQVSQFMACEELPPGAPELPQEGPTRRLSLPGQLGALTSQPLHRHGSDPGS

[7] = system: Salmonella typhimurium; assay: Mutagenicity in Salmonella typhimurium TA100 assessed as revertant colonies/plate in presence of liver S9 fraction at 1000 ug/plate by Ames test (reference value: 129 +/- 3); assay type: toxicity; details: salmonella enterica subsp. enterica serovar typhimurium
[8] = system: Salmonella typhimurium; assay: Mutagenicity in Salmonella typhimurium TA100 assessed as revertant colonies/plate in absence of liver S9 fraction at 1000 ug/plate by Ames test (reference value: 125 +/- 9); assay type: toxicity; details: salmonella enterica subsp. enterica serovar typhimurium
[9] = system: Salmonella typhimurium; assay: Mutagenicity in Salmonella typhimurium TA98 assessed as revertant colonies/plate in absence of liver S9 fraction at 1000 ug/plate by Ames test (reference value: 21 +/- 1); assay type: toxicity; details: salmonella enterica subsp. enterica serovar typhimurium
[10] = Cmax in rat at 1 mg/kg, iv; assay type: ADME, organism-based; parameters: dose 1 mg/kg, route intravenous; details: in vivo
[11] = system: Salmonella typhimurium; assay: Mutagenicity in Salmonella typhimurium TA98 assessed as revertant colonies/plate in presence of liver S9 fraction at 1000 ug/plate by Ames test (reference value: 25 +/- 3); assay type: toxicity; details: salmonella enterica subsp. enterica serovar typhimurium
[12] = Metabolic stability in rat plasma assessed as compound remaining at 100 uM after 4 hrs incubation by LC-MS/MS analysis; assay type: ADME, cell-free; details: read-out: Stability; in short: as §1
[13] = system: Rattus norvegicus; assay: Half life in rat at 1 mg/kg, iv; assay type: ADME, organism-based; details: in vivo
[14] = system: Hepatitis C virus subtype 1b; assay: Inhibition of HCV genotype 1b NK5.1 NS5A in infected human Huh 7.5.1 cells assessed as reduction in viral RNA replication by measuring combination index in presence of NS5B inhibitor sofosbuvir at ED95 incubated for 3 days by luciferase reporter gene assay; in short: as §2
[15] = Cmax in rat at 10 mg/kg, po; assay type: ADME, organism-based; parameters: dose 10 mg/kg, route oral; details: in vivo
[16] = Half life in rat at 10 mg/kg, po; assay type: ADME, organism-based; details: in vivo
[17] = system: Hepatitis C virus subtype 1b; assay: Inhibition of HCV genotype 1b NK5.1 NS5A in infected human Huh 7.5.1 cells assessed as reduction in viral RNA replication by measuring combination index in presence of NS5B inhibitor sofosbuvir at ED75 incubated for 3 days by luciferase reporter gene assay; in short: as §2
[18] = Oral bioavailability in rat at 10 mg/kg; assay type: ADME, organism-based; details: in vivo
[19] = system: Hepatitis C virus subtype 1b; assay: Inhibition of HCV genotype 1b NK5.1 NS5A in infected human Huh 7.5.1 cells assessed as reduction in viral RNA replication by measuring combination index in presence of NS5B inhibitor sofosbuvir at ED90 incubated for 3 days by luciferase reporter gene assay; in short: as §2
[20] = system: Salmonella typhimurium; assay: Mutagenicity in Salmonella typhimurium TA100 assessed as revertant colonies/plate in presence of liver S9 fraction at 5000 ug/plate by Ames test (reference value: 5 +/- 2 ); assay type: toxicity; details: salmonella enterica subsp. enterica serovar typhimurium
[21] = system: Salmonella typhimurium; assay: Mutagenicity in Salmonella typhimurium TA98 assessed as revertant colonies/plate in presence of liver S9 fraction at 5000 ug/plate by Ames test (reference value: 1); assay type: toxicity; details: salmonella enterica subsp. enterica serovar typhimurium
[22] = system: Salmonella typhimurium; assay: Mutagenicity in Salmonella typhimurium TA98 assessed as revertant colonies/plate in absence of liver S9 fraction at 5000 ug/plate by Ames test (reference value: 1); assay type: toxicity; details: salmonella enterica subsp. enterica serovar typhimurium
[23] = system: Salmonella typhimurium; assay: Mutagenicity in Salmonella typhimurium TA100 assessed as revertant colonies/plate in absence of liver S9 fraction at 5000 ug/plate by Ames test (reference value: 7 +/- 2 ); assay type: toxicity; details: salmonella enterica subsp. enterica serovar typhimurium
[24] = system: Salmonella typhimurium; assay: Mutagenicity in Salmonella typhimurium TA98 assessed as revertant colonies/plate in absence of liver S9 fraction at 1 ug/plate by Ames test (reference value: 21 +/- 1); assay type: toxicity; details: salmonella enterica subsp. enterica serovar typhimurium

Compound: COC(=O)N[C@@H](C(=O)N1CCC[C@H]1C(=O)Nc1ccc(S(=O)(=O)c2ccc(NC(=O)[C@@H]3CCCN3C(=O)[C@H](NC(=O)OC)C(C)C)cc2)cc1)C(C)C
- EC50 [1]: > 100000 nM
- Activity [2]: > 30 µM

Compound: CCN(CC)CCOC(=O)c1ccc(N)cc1 [PROCAINE]
- remaining at 4 h, 100 µM [4]: 0.003%

Compound: COC(=O)N[C@@H](C(=O)N1CCC[C@H]1C(=O)Nc1cccc(OS(=O)(=O)Oc2cccc(NC(=O)[C@@H]3CCCN3C(=O)[C@H](NC(=O)OC)c3ccccc3)c2C)c1C)c1ccccc1
- EC50 [1]: 22.9 nM
- Activity [2]: > 30 µM

Compound: COC(=O)N[C@H](C(=O)N1CCC[C@H]1c1ncc(-c2ccc(OS(=O)(=O)Oc3ccc(-c4cnc([C@@H]5CCCN5C(=O)[C@@H](NC(=O)OC)C(C)C)[nH]4)cc3)cc2)[nH]1)C(C)C
- EC50 [1]: 4.26 nM
- Activity [2]: > 30 µM

Compound: Nc1ccc(OS(=O)(=O)Oc2ccc(N)cc2)cc1
- Activity [20]: 8
- Activity [21]: 1
- Activity [22]: 1
- Activity [23]: 10

Compound: COC(=O)N[C@H](C(=O)N1CCC[C@H]1C(=O)Nc1ccc(S(=O)(=O)c2ccc(NC(=O)[C@@H]3CCCN3C(=O)[C@@H](NC(=O)OC)C(C)C)cc2)cc1)C(C)C
- EC50 [1]: > 100000 nM
- Activity [2]: > 30 µM

Compound: COC(=O)N[C@@H](C(=O)N1CCC[C@H]1c1ncc(-c2cccc(OS(=O)(=O)Oc3cccc(-c4cnc([C@@H]5CCCN5C(=O)[C@H](NC(=O)OC)c5ccccc5)[nH]4)c3)c2)[nH]1)c1ccccc1
- EC50 [3]: 10 nM
- EC50 [1]: 0.36 nM
- Activity [2]: > 30 µM

Compound: O=[N+]([O-])c1ccc2c(c1)Cc1ccccc1-2 [2-NITROFLUORENE]
- Activity [24]: 183

Compound: CCOC(=O)[C@H](CCc1ccccc1)N[C@@H](C)C(=O)N1CCC[C@H]1C(=O)O
- remaining at 4 h, 100 µM [12]: 0.032%

Compound: COC(=O)N[C@@H](C(=O)N1CCC[C@H]1C(=O)Nc1ccc(OS(=O)(=O)Oc2ccc(NC(=O)[C@@H]3CCCN3C(=O)[C@H](NC(=O)OC)C(C)C)cc2)cc1)C(C)C
- EC50 [1]: 575 nM
- Activity [2]: > 30 µM

Compound: COC(=O)N[C@@H](C(=O)N1CCC[C@H]1c1ncc(-c2ccc(OS(=O)(=O)Oc3ccc(-c4cnc([C@@H]5CCCN5C(=O)[C@H](NC(=O)OC)C(C)C)[nH]4)cc3)cc2)[nH]1)C(C)C
- EC50 [3]: 427 nM
- EC50 [1]: 417 nM
- Activity [2]: > 30 µM

Compound: COC(=O)N[C@@H](C(=O)N1CCC[C@H]1C(=O)Nc1ccc(S(=O)(=O)c2ccc(NC(=O)[C@@H]3CCCN3C(=O)[C@H](NC(=O)OC)c3ccccc3)cc2)cc1)c1ccccc1
- EC50 [1]: 36.1 nM
- Activity [2]: > 30 µM

Compound: COC(=O)N[C@H](C(=O)N1CCC[C@H]1c1ncc(-c2cccc(OS(=O)(=O)Oc3cccc(-c4cnc([C@@H]5CCCN5C(=O)[C@@H](NC(=O)OC)C(C)(C)C)[nH]4)c3)c2)[nH]1)C(C)(C)C
- EC50 [1]: 37.1 nM
- Activity [2]: > 30 µM

Second part, led by results:

- EC50 [3]: 2.23 nM
- EC50 [1]: 0.109 nM
Compound: COC(=O)N[C@@H](C(=O)N1CCC[C@H]1C(=O)Nc1ccc(C)c(OS(=O)(=O)Oc2cc(NC(=O)[C@@H]3CCCN3C(=O)[C@H](NC(=O)OC)c3ccccc3)ccc2C)c1)c1ccccc1
- Activity [2]: > 30 µM

- CI [5]: 0.98
- EC50 [3]: 0.882 nM
- remaining at 4 h, 100 µM [4]: 92.6%
- EC50 [1]: 0.0323 nM
- Cmax [10]: 1680 ng/mL
- remaining at 4 h, 100 µM [12]: 87.2%
- t1/2 [13]: 0.92 h
- CI [14]: 1.25
- Cmax [15]: 17 ng/mL
- half-life [16]: 2.25 h
- CI [17]: 1.06
- bioavailability [18]: 0.74%
- CI [19]: 1.16
Compound: COC(=O)N[C@H](C(=O)N1CCC[C@H]1c1ncc(-c2cccc(OS(=O)(=O)Oc3cccc(-c4cnc([C@@H]5CCCN5C(=O)[C@@H](NC(=O)OC)C(C)C)[nH]4)c3)c2)[nH]1)C(C)C
- inhibition at 10 µM [6]: 18.7%
- Activity [7]: 110
- Activity [8]: 125
- Activity [9]: 28
- Activity [11]: 29
- Activity [2]: > 30 µM

- EC50 [3]: 0.943 nM
- EC50 [1]: 0.0772 nM
Compound: COC(=O)N[C@H](C(=O)N1CCC[C@H]1C(=O)Nc1cccc(OS(=O)(=O)Oc2cccc(NC(=O)[C@@H]3CCCN3C(=O)[C@@H](NC(=O)OC)C(C)(C)C)c2)c1)C(C)(C)C
- Activity [2]: > 30 µM

- EC50 [1]: 0.01 nM
Compound: COC(=O)N[C@@H](C(=O)N1CCC[C@H]1C(=O)Nc1ccc(OS(=O)(=O)Oc2ccc(NC(=O)[C@@H]3CCCN3C(=O)[C@H](NC(=O)OC)c3ccccc3)cc2)cc1)c1ccccc1
- Activity [2]: > 30 µM

- CI [5]: 0.872
- EC50 [3]: 0.0199 nM
- remaining at 4 h, 100 µM [4]: 86.3%
- EC50 [1]: 0.0198 nM
- Cmax [10]: 1960 ng/mL
- remaining at 4 h, 100 µM [12]: 76.7%
- t1/2 [13]: 0.51 h
- CI [14]: 0.977
- Cmax [15]: 14 ng/mL
- half-life [16]: 1.6 h
- CI [17]: 0.909
- bioavailability [18]: 0.54%
- CI [19]: 0.949
Compound: COC(=O)N[C@@H](C(=O)N1CCC[C@H]1C(=O)Nc1cccc(OS(=O)(=O)Oc2cccc(NC(=O)[C@@H]3CCCN3C(=O)[C@H](NC(=O)OC)c3ccccc3)c2)c1)c1ccccc1
- inhibition at 10 µM [6]: 2.73%
- Activity [7]: 130
- Activity [8]: 126
- Activity [9]: 26
- Activity [11]: 29
- Activity [2]: > 30 µM

- EC50 [3]: 0.147 nM
- EC50 [1]: 0.27 nM
Compound: COC(=O)N[C@@H](C(=O)N1CCC[C@H]1c1ncc(-c2ccc(OS(=O)(=O)Oc3ccc(-c4cnc([C@@H]5CCCN5C(=O)[C@H](NC(=O)OC)c5ccccc5)[nH]4)cc3)cc2)[nH]1)c1ccccc1
- Activity [2]: > 30 µM
